Data published in ChEMBL document CHEMBL2157910, “Structure-activity relationship studies of 4-benzyl-1H-pyrazol-3-yl β-d-glucopyranoside derivatives as potent and selective sodium glucose co-transporter 1 (SGLT1) inhibitors with therapeutic activity on postprandial hyperglycemia” (Bioorg Med Chem, 2012).
In brackets after ≈: the same amount, converted by molar mass. Activity calls are given as the source filed them. The calls are words filed in the database; no cut-off is given here.

Legend:
[1] = molecular target: T1, Sodium/glucose cotransporter 2 (Homo sapiens, UniProt P31639); assay: Inhibition of human SGLT2 expressed in COS7 cells assessed as reduction of [14C]-AMG uptake; format: cell-based, COS-7
T1 sequence (P31639 whole entry): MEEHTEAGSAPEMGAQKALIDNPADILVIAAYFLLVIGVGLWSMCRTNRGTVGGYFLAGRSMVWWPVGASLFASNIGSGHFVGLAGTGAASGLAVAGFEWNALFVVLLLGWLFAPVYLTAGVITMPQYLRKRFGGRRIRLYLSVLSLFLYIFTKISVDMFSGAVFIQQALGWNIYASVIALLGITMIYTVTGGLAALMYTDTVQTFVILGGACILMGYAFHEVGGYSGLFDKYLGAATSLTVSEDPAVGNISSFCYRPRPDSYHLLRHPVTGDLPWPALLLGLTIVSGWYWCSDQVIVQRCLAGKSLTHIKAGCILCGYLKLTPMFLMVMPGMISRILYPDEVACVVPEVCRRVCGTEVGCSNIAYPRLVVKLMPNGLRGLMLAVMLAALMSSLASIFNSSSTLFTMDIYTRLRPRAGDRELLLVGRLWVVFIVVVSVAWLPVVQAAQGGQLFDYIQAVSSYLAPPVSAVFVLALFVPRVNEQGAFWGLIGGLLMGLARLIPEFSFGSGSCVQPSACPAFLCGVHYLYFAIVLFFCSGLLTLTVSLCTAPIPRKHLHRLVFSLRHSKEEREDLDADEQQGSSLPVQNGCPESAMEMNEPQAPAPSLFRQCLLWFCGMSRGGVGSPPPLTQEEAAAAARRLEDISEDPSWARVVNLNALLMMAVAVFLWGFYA

[2] = system: Rattus norvegicus; assay: Toxicity in Wistar rat assessed as overnight urinary glucose excretion at 10 mg/kg, po; format: organism-based, Urine; parameters: dose 10 mg/kg, route oral; conditions: in vivo
Procedure, shortened: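 Male Wistar rats (8 weeks) in metabolic cages, fasted 08:00 to next morning. At 16:00 they received 10 mg/kg orally in 0.5% CMC or vehicle, and urine was collected until 08:00. Urine glucose by glucose oxidase; n = 5; F-test then Student's t or Welch's test versus vehicle.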

[3] = molecular target: T2, Sodium/glucose cotransporter 2 (Rattus norvegicus, UniProt P53792); assay: Inhibition of rat SGLT2 expressed in COS7 cells assessed as reduction of [14C]-AMG uptake; format: cell-based, COS-7
T2 sequence (P53792 whole entry): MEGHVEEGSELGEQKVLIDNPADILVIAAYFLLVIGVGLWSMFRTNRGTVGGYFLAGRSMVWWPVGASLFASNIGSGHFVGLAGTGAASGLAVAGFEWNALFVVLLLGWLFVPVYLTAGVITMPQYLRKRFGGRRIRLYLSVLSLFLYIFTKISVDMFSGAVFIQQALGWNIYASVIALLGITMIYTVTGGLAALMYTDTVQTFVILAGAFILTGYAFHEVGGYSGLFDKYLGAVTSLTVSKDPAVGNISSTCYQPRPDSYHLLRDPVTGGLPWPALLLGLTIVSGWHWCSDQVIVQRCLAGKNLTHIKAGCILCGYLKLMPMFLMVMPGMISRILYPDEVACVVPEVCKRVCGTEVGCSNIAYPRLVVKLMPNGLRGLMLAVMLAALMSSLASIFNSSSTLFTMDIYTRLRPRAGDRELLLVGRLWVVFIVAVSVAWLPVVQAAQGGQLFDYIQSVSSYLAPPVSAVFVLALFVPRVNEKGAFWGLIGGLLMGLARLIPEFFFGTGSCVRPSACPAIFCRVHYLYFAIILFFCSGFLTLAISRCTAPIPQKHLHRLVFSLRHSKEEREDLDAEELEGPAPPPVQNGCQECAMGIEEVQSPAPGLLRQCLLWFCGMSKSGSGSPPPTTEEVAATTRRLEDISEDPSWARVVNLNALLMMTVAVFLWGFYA

[4] = Metabolic stability of the compound in rat intestinal microsomes assessed as compound remaining at 50 uM after 30 mins; format: ADME, Intestine; conditions: for Stability: microsomes, 0.5 h, 50 µM
Procedure, shortened: (§1)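 50 µM final compound incubated at 37 °C with 0.8 mg/mL rat intestinal microsomes, 1 mg/mL NADPH, 50 mM ammonium acetate (pH 5.0) and 10 mM MgCl2. Levels measured by LC–MS at 0, 30 and 60 min; reported as % remaining relative to 0 min.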

[5] = Metabolic stability of the compound in rat intestinal microsomes assessed as compound remaining at 50 uM after 60 mins; format: ADME, Intestine; conditions: for Stability: microsomes, 1 h, 50 µM; procedure, shortened: as §1
[6] = system: Rattus norvegicus; assay: Antihyperglycemic activity in Wistar rat streptozotocin-nicotinamide-induced diabetic model assessed as reduction of plasma glucose level at 1 mg/kg, po after 1 hr by oral mixed carbohydrate tolerance test; format: functional, organism-based; parameters: dose 1 mg/kg
Procedure, shortened: (§2)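 Male Wistar rats (8 weeks) given nicotinamide 230 mg/kg i.p., then streptozotocin 85 mg/kg i.v. 15 min later; after 1 week, rats above 250 mg/dL plasma glucose at 1 h in a 2 g/kg glucose tolerance test were used. Overnight-fasted rats were dosed orally in 0.5% CMC, then immediately loaded with 2 g/kg starch/sucrose/lactose (6:3:1). Plasma glucose by glucose oxidase; n = 7; Dunnett's test versus vehicle.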

[7] = system: Rattus norvegicus; assay: Antihyperglycemic activity in po dosed Wistar rat streptozotocin-nicotinamide-induced diabetic model assessed as reduction of plasma glucose level after 1 hr by oral mixed carbohydrate tolerance test; format: functional, organism-based; procedure, shortened: as §2
[8] = molecular target: T3, Sodium/glucose cotransporter 1 (Rattus norvegicus, UniProt P53790); assay: Inhibition of rat SGLT1 expressed in COS7 cells assessed as reduction of [14C]-AMG uptake; format: cell-based, COS-7
T3 sequence (P53790 whole entry): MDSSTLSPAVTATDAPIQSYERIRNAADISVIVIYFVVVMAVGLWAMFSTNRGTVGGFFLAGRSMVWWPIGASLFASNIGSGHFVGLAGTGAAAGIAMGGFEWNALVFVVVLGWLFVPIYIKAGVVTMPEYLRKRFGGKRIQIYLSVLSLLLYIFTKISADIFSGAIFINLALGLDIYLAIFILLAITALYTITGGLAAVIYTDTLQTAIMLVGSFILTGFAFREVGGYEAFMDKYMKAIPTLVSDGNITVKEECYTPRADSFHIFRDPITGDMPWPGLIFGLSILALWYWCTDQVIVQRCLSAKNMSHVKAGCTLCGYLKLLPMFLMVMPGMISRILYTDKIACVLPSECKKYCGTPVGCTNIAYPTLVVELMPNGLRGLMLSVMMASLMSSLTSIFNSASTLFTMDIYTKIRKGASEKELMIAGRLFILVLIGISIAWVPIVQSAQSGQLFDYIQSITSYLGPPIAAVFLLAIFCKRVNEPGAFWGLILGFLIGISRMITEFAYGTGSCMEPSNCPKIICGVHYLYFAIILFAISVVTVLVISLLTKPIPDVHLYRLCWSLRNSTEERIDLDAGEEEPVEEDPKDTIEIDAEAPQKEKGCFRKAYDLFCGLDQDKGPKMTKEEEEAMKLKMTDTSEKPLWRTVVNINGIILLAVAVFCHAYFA

[9] = Solubility of the compound in distilled water; format: physicochemical
Procedure, shortened: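 Solubility measured in distilled water, with filtrate concentration quantified by HPLC.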

[10] = intestinal microsomes, read-out: Stability

| Structure (SMILES) | IC50 [1] [µM] | further results |
| --- | --- | --- |
| Cc1[nH]nc(O[C@@H]2O[C@H](CO)[C@@H](O)[C@H](O)[C@H]2O)c1Cc1ccccc1OCc1ccccc1 | 5.01 | – |
| OC[C@H]1O[C@@H](Oc2[nH]nc(C(F)(F)F)c2Cc2cccc(O)c2)[C@H](O)[C@@H](O)[C@@H]1O | 2.79 | – |
| CCOC(=O)OC[C@H]1O[C@@H](Oc2ccccc2Cc2ccc(OC)cc2)[C@H](O)[C@@H](O)[C@@H]1O [SERGLIFLOZIN ETABONATE] | – | Activity [2]: 53.3 mg |
| COc1ccccc1Cc1c(O[C@@H]2O[C@H](CO)[C@@H](O)[C@H](O)[C@H]2O)n[nH]c1C(C)C | 204 | – |
| OC[C@H]1O[C@@H](Oc2n[nH]c(C3CC3)c2Cc2ccccc2OCc2ccccc2)[C@H](O)[C@@H](O)[C@@H]1O | 156 | – |
| O=C(CCc1ccc(O)cc1)c1c(O)cc(O)cc1O[C@@H]1O[C@H](CO)[C@@H](O)[C@H](O)[C@H]1O [PHLORIZIN] | – | IC50 [3]: 0.096 µM; Stability [4]: Unstable; Stability [5]: Unstable; Activity [6]: inactive |
| Cc1cc(O)ccc1Cc1c(O[C@@H]2O[C@H](CO)[C@@H](O)[C@H](O)[C@H]2O)n[nH]c1C(C)C | – | Activity [7]: Dose-dependent effect |
| COc1ccc(Cc2c(O[C@@H]3O[C@H](CO)[C@@H](O)[C@H](O)[C@H]3O)n[nH]c2C(C)C)cc1 | 0.377 | – |
| CC(C)c1n[nH]c(O[C@@H]2O[C@H](CO)[C@@H](O)[C@H](O)[C@H]2O)c1Cc1ccccc1F | 1.39 | – |
| OC[C@H]1O[C@@H](Oc2[nH]nc(C(F)(F)F)c2Cc2cccc(OCc3ccccc3)c2)[C@H](O)[C@@H](O)[C@@H]1O | 5.68 | – |
| CC(C)c1[nH]nc(O[C@@H]2O[C@H](CO)[C@@H](O)[C@H](O)[C@H]2O)c1Cc1ccc(C#N)cc1 | 3.58 | – |
| CCc1ccc(Cc2c(C(C)C)n[nH]c2O[C@@H]2O[C@H](CO)[C@@H](O)[C@H](O)[C@H]2O)cc1 | 0.068 | – |
| Cc1ccccc1Cc1c(C(C)C)n[nH]c1O[C@@H]1O[C@H](CO)[C@@H](O)[C@H](O)[C@H]1O | 18.5 | – |
| OC[C@H]1O[C@@H](Oc2[nH]nc(C(F)(F)F)c2Cc2ccc(O)cc2)[C@H](O)[C@@H](O)[C@@H]1O | 0.154 | – |
| Cc1cc(O)ccc1Cc1c(C(C)C)n[nH]c1O[C@@H]1O[C@H](CO)[C@@H](O)[C@H](O)[C@H]1O | 6.89 | IC50 [8]: 0.183 µM; IC50 [3]: 4.37 µM |
| CC(C)c1[nH]nc(O[C@@H]2O[C@H](CO)[C@@H](O)[C@H](O)[C@H]2O)c1Cc1ccc(O)cc1 | 0.285 | – |

| Structure (SMILES) | IC50 [1] [µM] | further results |
| --- | --- | --- |
| CCc1[nH]nc(O[C@@H]2O[C@H](CO)[C@@H](O)[C@H](O)[C@H]2O)c1Cc1ccccc1OCc1ccccc1 | 13.9 | – |
| OC[C@H]1O[C@@H](Oc2n[nH]c(C(F)(F)F)c2Cc2ccccc2O)[C@H](O)[C@@H](O)[C@@H]1O | 14.9 | – |
| CC(C)c1[nH]nc(O[C@@H]2O[C@H](CO)[C@@H](O)[C@H](O)[C@H]2O)c1Cc1ccccc1OCc1ccccc1 | 74 | IC50 [8]: 0.308 µM; IC50 [3]: 100 µM; remaining at 0.5 h, 50 µM [4, 10]: 71%; remaining at 1 h, 50 µM [5, 10]: 51%; solubility [9]: 240 µg/mL (≈ 0.495 mM); Activity [2]: 0.4 mg |
| Cc1cccc(Cc2c(O[C@@H]3O[C@H](CO)[C@@H](O)[C@H](O)[C@H]3O)n[nH]c2C(C)C)c1 | 5.98 | – |
| CC(C)(C)c1[nH]nc(O[C@@H]2O[C@H](CO)[C@@H](O)[C@H](O)[C@H]2O)c1Cc1ccccc1OCc1ccccc1 | 64.7 | – |
| CC(C)c1n[nH]c(O[C@@H]2O[C@H](CO)[C@@H](O)[C@H](O)[C@H]2O)c1Cc1ccccc1C(F)(F)F | 60.5 | – |
| CC(C)c1[nH]nc(O[C@@H]2O[C@H](CO)[C@@H](O)[C@H](O)[C@H]2O)c1Cc1ccccc1 | 2.02 | solubility [9]: 19000 µg/mL (≈ 50.2 mM) |
| CC(C)c1[nH]nc(O[C@@H]2O[C@H](CO)[C@@H](O)[C@H](O)[C@H]2O)c1Cc1ccc(F)cc1 | 4.14 | – |
| OC[C@H]1O[C@@H](Oc2n[nH]c(C(F)(F)F)c2Cc2ccc(OCc3ccccc3)cc2)[C@H](O)[C@@H](O)[C@@H]1O | 0.007 | – |
| OC[C@H]1O[C@@H](Oc2n[nH]c(C(F)(F)F)c2Cc2ccccc2OCc2ccccc2)[C@H](O)[C@@H](O)[C@@H]1O | 14 | IC50 [8]: 0.227 µM; IC50 [3]: 40.8 µM; Stability [4]: Unstable; Stability [5]: Unstable |
| OC[C@H]1O[C@@H](Oc2n[nH]c(C(F)(F)F)c2Cc2ccccc2)[C@H](O)[C@@H](O)[C@@H]1O | 0.342 | – |
| CC(C)c1[nH]nc(O[C@@H]2O[C@H](CO)[C@@H](O)[C@H](O)[C@H]2O)c1Cc1ccccc1O | 75.9 | – |
| CCc1ccccc1Cc1c(O[C@@H]2O[C@H](CO)[C@@H](O)[C@H](O)[C@H]2O)n[nH]c1C(C)C | 14.1 | – |
| Cc1ccc(Cc2c(O[C@@H]3O[C@H](CO)[C@@H](O)[C@H](O)[C@H]3O)n[nH]c2C(C)C)cc1 | 0.231 | – |
| CC(C)c1[nH]nc(O[C@@H]2O[C@H](CO)[C@@H](O)[C@H](O)[C@H]2O)c1Cc1ccccc1C#N | 65.7 | – |
| CC(C)c1[nH]nc(O[C@@H]2O[C@H](CO)[C@@H](O)[C@H](O)[C@H]2O)c1Cc1cccc(O)c1 | 13.3 | – |
